# High-throughput results as filed in PubChem BioAssay.
# Cneo AK release: causes C. neoformans cell lysis. adenylate kinase release luminescence, 4 h; normalised: neutral wells 0, clomiphene wells 100. hit rate 0.2% among 360,000. lysis activity, % at 15 µM;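 active means mean lysis activity across replicates of at least 80%, whatever share of replicates individually reach that level; inactive means mean lysis activity below 80%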
#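 Assay system: C. neoformans cells. Amount: yeast cell density of 5 × 10^6 cells/mL. Technique: AK luminescence. Buffer or medium: YPD. Times: static 4 h at 37 °C with compound, 1 h detection. Dosing: single-point compound dose. Read-out: lysis from increased AK signal.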
# GSIS activator: GLuc luminescence reporter in INS-1E cells, primary screen for activators of glucose-dependent secretion of insulin | INS-1E GLuc reporter insulin secretion, 2-3 h | activation, % at 16.6 µM | hit rate 0.61% among 370,000;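 active means lowest replicate activation of at least 40%, so every replicate reaches that level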;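 further: 0% = median of neutral control wells and 100% = median of IBMX positive control wells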
# PAX8 inh HTS: lowers PAX8-driven luciferase in RMG-I cells; RMG-I TPO-luciferase reporter, SteadyGlo, 24 h; inhibition, % at 12.6 µM; hit rate 1.2% among 360,000;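 active means mean replicate inhibition at least 60% with every replicate also reaching 60%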;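 further: luciferase light reporting Pax8 driven TPO promoter activity; plate controls were median of neutral control wells for no effect and mitoxantrone controls for full effect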
# Env fusion inh: inhibitors of HIV Env-mediated cell fusion; hit rate 1.1% among 360,000; HeLa-JRFL Env/CEM21 cell fusion, luciferase; inhibition, % at 12.3 µM;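 active means mean replicate inhibition score of at least 50 and every replicate individually at or above 50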;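 further: 0% = plate neutral controls and 100% = maraviroc near 300 nM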
# CDK5 p35 inh: blocks human CDK5/p35 kinase activity | Recombinant CDK5/p35, ADP-Glo luminescence, 60 min | hit rate 0.01% among 330,000 | Q00535+Q15078 | inhibition, % at 10 µM;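 active means highest replicate inhibition of at least 50% and at least 75% of replicates reaching 50%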;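 further: plate controls were DMSO neutral control for no effect and GW8510 at 10 µM for full effect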
# Target sequence (Q00535 whole entry, looked up): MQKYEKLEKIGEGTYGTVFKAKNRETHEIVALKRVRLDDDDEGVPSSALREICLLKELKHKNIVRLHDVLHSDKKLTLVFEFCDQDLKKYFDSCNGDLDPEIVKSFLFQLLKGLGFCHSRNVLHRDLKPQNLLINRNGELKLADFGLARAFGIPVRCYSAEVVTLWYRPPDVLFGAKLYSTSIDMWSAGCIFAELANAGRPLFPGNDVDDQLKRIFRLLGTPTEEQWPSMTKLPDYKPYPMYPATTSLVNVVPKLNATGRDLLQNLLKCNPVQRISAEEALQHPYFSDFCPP
# Target sequence (Q15078 whole entry, looked up): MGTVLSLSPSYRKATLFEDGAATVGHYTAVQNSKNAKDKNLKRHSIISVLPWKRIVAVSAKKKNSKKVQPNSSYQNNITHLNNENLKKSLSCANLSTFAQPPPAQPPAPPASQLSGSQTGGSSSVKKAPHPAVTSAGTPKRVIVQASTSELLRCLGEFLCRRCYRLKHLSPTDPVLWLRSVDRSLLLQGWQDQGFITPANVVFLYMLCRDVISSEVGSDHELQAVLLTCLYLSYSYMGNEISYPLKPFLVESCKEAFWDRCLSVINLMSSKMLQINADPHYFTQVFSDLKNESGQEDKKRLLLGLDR
# dFosB act: enhances mouse delta FosB homodimer DNA binding. activation, % at 25 µM. purified delta FosB, TAMRA-CDK5 oligo fluorescence polarization; percent of positive-control signal above neutral wells. hit rate 0.99% among 340,000. P13346;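 active means mean activation above about 17%, with every replicate also reaching it, limit read from the data, passing the limit was not always enough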
# Starred values were filed as active, the others as inactive; i = inactive; x = no result given; [ ] = another dose, or the depositor's remark. Most compounds without a hit are left out; they make up all but 2.9% or so of the library.
SMILES,Cneo AK release,GSIS activator,PAX8 inh HTS,Env fusion inh,CDK5 p35 inh,dFosB act
Nn1cnnc1N/N=C/c1ccc(Cl)c([N+](=O)[O-])c1,x,-12.7,12.2,9.4,-0.7,-5.2
CC(O)(CS(=O)(=O)Cc1cccc(C(F)(F)F)c1)C(=O)Nc1cccc(C(F)(F)F)c1 (stereo not given),-2.6,x,x,58.8*,0.9,-11.6
OCCN1CCN(CC/C=C2/c3ccccc3Sc3ccc(Cl)cc32)CC1,4.4,x,8.8,23.3,-0.3,17.0*
C[C@@H]1CCCCO[C@H](CN(C)CC2CCCCC2)[C@@H](C)CN([C@H](C)CO)C(=O)c2cc(NS(C)(=O)=O)ccc2O1,-0.4,14.3,-7.4,2.4[16.7 µM],x,x
O=C(C[C@H]1CC[C@@H]2[C@H](COC[C@@H](O)CN2Cc2ccc(Cl)cc2)O1)Nc1nccs1,-6.0,-8.3,16.6,x,x,x
C[C@@H]1CN(C)C(=O)c2cccc(NS(C)(=O)=O)c2O[C@H]1CN(C)C,x,10.0,x,x,x,x
CCCNC(=O)N(C)C[C@@H]1Oc2cc(C#CCC(C)C)ccc2S(=O)(=O)N([C@@H](C)CO)C[C@@H]1C,-1.3,-7.6,x,6.4[16.7 µM],x,x
C[C@@H]1CN([C@H](C)CO)C(=O)c2cc(-c3cccnc3)cnc2O[C@@H]1CN(C)C(=O)C1CC1,3.6,11.0,x,-1.1[16.7 µM],x,x
O=C(CC(F)(F)F)N1C[C@H]2[C@@H](c3ccccc31)[C@@H](CO)N2C(=O)C1CCOCC1,-1.2,5.5,-12.3,x,x,x
COc1cccc(C2CC(c3ccc(C)cc3)n3nc(N)nc3N2)c1 (stereo not given),0.9,-25.5,15.5,66.0*,1.6,-18.7
COc1ccc2c3c(n(C)c2c1)[C@@H](CO)N(Cc1ccc2c(c1)OCO2)CC31CCN(C(=O)c2ccc3c(c2)OCO3)CC1,x,8.0,x,x,x,x
CC(=O)Nc1nc(C)c(-c2csc(Nc3cccc([N+](=O)[O-])c3)n2)s1,3.7,134.1*,x,x,0.0,0.0
Cc1cccc(Nc2nnc(SCC(=O)NC(=O)Nc3ccc4c(c3)OCCO4)s2)c1,-5.5,0.7,-1.5,9.5,-2.2,-4.8
Cc1cc([N+](=O)[O-])nn1CCCC(=O)Nc1sc2c(c1C(N)=O)CCC(C)C2 (stereo not given),x,6.7,97.5*,x,-1.6,4.1
CC(=O)Nc1ccc(C=NNC(=O)CCCC(=O)NN=Cc2ccc(NC(C)=O)cc2)cc1,-0.4,41.5*,7.1,x,-4.3,3.3
CCn1c(SCc2cc(=O)[nH]c3ccccc23)nc2c1c(=O)n(C)c(=O)n2C,x,49.4*,x,20.2,-2.2,-3.1
CCN(CC)CCOc1ccc2c(c1)C(=NO)c1cc(OCCN(CC)CC)ccc1-2,1.1,7.9,x,i,0.7,55.8*
CCOc1cc(C(c2c(C)[nH][nH]c2=O)c2c(C)[nH][nH]c2=O)ccc1OCc1ccc([N+](=O)[O-])cc1,3.4,x,x,-7.4,-9.5,-8.6
CCCCNC(=O)C[C@H]1C[C@@]2(C(=O)OC)C(=C[C@H](C(C)(C)C)O[C@@H]2C)N(Cc2ccc3c(c2)OCO3)C1=O,x,-22.5,-7.0,81.9*,x,x
C[C@H](CO)N1C[C@H](C)[C@H](CN(C)S(=O)(=O)c2ccc(F)cc2)Oc2ccc(NC(=O)CCN3CCOCC3)cc2CC1=O,-0.7,6.6,-4.5,x,x,x
O=C(CNC(=O)c1ccco1)NCc1ccc2c(c1)OCO2,0.2,19.4,-10.0,-10.9,1.6,1.9
Cc1ccc(C(C)C)c(OCCCNCc2cccnc2)c1,x,-2.8,0.7,14.0,-3.4,0.9
CCN(CC(=O)Nc1ccccc1C(F)(F)F)C(=O)CCc1nc2sc3c(c2c(=O)[nH]1)CCCC3,0.9,13.2,2.3,1.9,-3.7,2.1
C/C(Cl)=C/CSc1nc2c(c(=O)[nH]c(=O)n2C)n1C(C)C,1.7,74.4*,x,x,-0.4,-7.6
C[C@H]1CN([C@@H](C)CO)C(=O)Cc2cc(NC(=O)Nc3ccc(C(F)(F)F)cc3)ccc2O[C@H]1CN(C)C(=O)Nc1ccc(C(F)(F)F)cc1,1.1,-11.6,86.3*,42.6[16.7 µM],x,x
SMILES,Cneo AK release,GSIS activator,PAX8 inh HTS,Env fusion inh,CDK5 p35 inh,dFosB act
COc1cccc(N(C(=O)c2cnccn2)C(C(=O)NC2CCCCC2)c2ccc(Cl)cc2)c1 (stereo not given),-1.1,x,18.9,i,x,-11.6
Cc1ccc(S(=O)(=O)Nc2ccc3c(c2)CC(=O)N([C@H](C)CO)C[C@H](C)[C@@H](CN(C)C(=O)Nc2ccc4c(c2)OCO4)O3)cc1,-4.7,-0.8,9.0,0.6[16.7 µM],x,x
COCCN(C(=O)COC(=O)/C=C/c1ccc2ccccc2n1)c1c(N)n(Cc2ccccc2)c(=O)[nH]c1=O,3.8,-3.7,63.6*,24.5,1.5,9.9
O=C(C[C@H]1C=C[C@H](NC(=O)c2cccc(F)c2)[C@H](CO)O1)NCCN1CCCC1,-4.1,7.1,-6.7,1.7[16.7 µM],x,x
CC(=O)Nc1ccc(Cl)c(-c2nc3ncccc3o2)c1,-1.4,57.5*,-17.0,-4.0,-0.1,-15.0
O=C(C[C@@H]1CC[C@@H]2[C@H](COC[C@@H](O)CN2C(=O)Nc2ccc(Cl)c(Cl)c2)O1)NCc1ccc(Cl)cc1,-6.0,-25.1,95.6*,x,x,x
Cc1ccc(NC(=S)NNc2ncc(C(F)(F)F)cc2Cl)c(C)c1,3.2,x,x,x,-5.1,-4.7
CC(C)Nc1nc(NC(N)=S)nc(NC(C)C)n1,x,81.9*,-13.4,-9.6,x,1.4
COc1cccc(S(=O)(=O)N2[C@@H]3CNC[C@H]2C3c2ccc(-c3ccc(C(=O)N(C)C)cc3)cc2)c1 (stereo not given in full),x,-16.2,-16.5,x,x,x
COc1cc(NC(=O)COc2ccc([N+](=O)[O-])cc2)ccc1NC(=O)c1ccco1,-1.0,x,-18.6,3.7,x,x
CN(C(=O)OC(C)(C)C)c1ccc(-c2nc3ccccc3s2)cc1,-9.5,-6.3,92.0*,57.2*,-0.2,2.6
CCNc1nc(NOC)nc(OCC#N)n1,x,46.7*,11.0,1.1,0.3,-3.4
O=C(O)CCCNC(=O)CCCNC(=O)C(c1ccccc1)c1ccccc1,x,7.0,-10.3,-15.8,-0.8,4.6
